Source: ChEMBL document CHEMBL1781947, “Structure-activity studies on the nociceptin/orphanin FQ receptor antagonist 1-benzyl-N-{3-[spiroisobenzofuran-1(3H),4'-piperidin-1-yl]propyl} pyrrolidine-2-carboxamide” (Bioorg Med Chem, 2009)
The source made the active and inactive calls.

What was measured:
[1] = biological target: T1, Nociceptin receptor (Homo sapiens, UniProt P41146); assay: Displacement of [3H]N/OFQ from human recombinant NOP receptor expressed in CHO cells; format: cell-based
Method in brief: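 Membranes from CHO cells expressing human NOP, prepared in 50 mM Tris-HCl, 5 mM Mg2+ pH 7.4. Incubation: 5 µg protein, ~200 pM [3H]N/OFQ, 10 µM peptidase inhibitors (amastatin, bestatin, captopril, phosphoramidon), 0.5% BSA, increasing competitor concentrations, 1 h at room temperature. Nonspecific binding defined with 1 µM unlabeled N/OFQ. Filtration onto 0.5% PEI-soaked GF/B filters; pKi reported.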

[2] = system: Mus musculus; assay: Effect on N/OFQ-induced antinociceptive activity in Swiss albino mouse at 10 mg/kg, ip administered 30 mins before 1 nmol, it N/OFQ challenge by tail withdrawal latency test; format: functional, organism-based; parameters: dose 10 mg/kg
Method in brief: (§1)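 Male Swiss albino mice (25–30 g), distal half of the tail dipped in 48 °C water, 20 s cutoff, observer blind to treatment. Test agent 10 mg/kg ip in 2% DMSO/10% encapsin, 30 min before 1 nmol N/OFQ or saline given icv (2 µl) or i.t. (5 µl). Latency read before and 5, 15, 30 and 60 min after injection. Four mice per group, repeated four times (n=16).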

[3] = biological target: T1, Nociceptin receptor; assay: Antagonist activity at human recombinant NOP expressed in expressed on CHO cells co-expressing Galphaqi5 chimeric protein assessed as inhibition of NOPN/OFQ-stimulated calcium mobilization; format: functional, cell-based
Method in brief: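 CHO cells stably co-expressing hNOP and Gαqi5, 40,000 cells/well, loaded 24 h later with Fluo-4 AM 3 µM, probenecid 2.5 mM, pluronic 0.01% for 30 min at 37 °C. Assay buffer HBSS/20 mM HEPES with probenecid and Brilliant Black. Fluorescence read at room temperature. Antagonist inhibition of 10 nM N/OFQ response. pKb derived from IC50 via the Kb equation. Four experiments in duplicate.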

[4] = system: Mus musculus; assay: Effect on N/OFQ-induced pronociciceptive activity in Swiss albino mouse at 10 mg/kg, ip administered 30 mins before 1 nmol, icv N/OFQ challenge by tail withdrawal latency test; format: functional, organism-based; parameters: dose 10 mg/kg; method in brief: as §1
[5] = biological target: Nociceptin receptor (Mus musculus, UniProt P35377); assay: Antagonist activity at nociceptin receptor in Swiss mouse vas deferens assessed as inhibition of electrically evoked twitches; format: functional, tissue-based; settings: read-out: pA2 (converted)
Method in brief: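 Vas deferens from male Swiss mice (30–35 g), field-stimulated with supramaximal 1 ms pulses at 0.05 Hz. Twitches recorded isotonically after 60 min equilibration. Cumulative N/OFQ curves run in 0.5 log steps, without or with antagonist pre-incubated 15 min. pA2 from Schild analysis. At least four experiments.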

[6] = system: Mus musculus; assay: Effect on N/OFQ-induced pronociciceptive activity in Swiss albino mouse at 1 mg/kg, ip administered 30 mins before 1 nmol, icv N/OFQ challenge by tail withdrawal latency test; format: functional, organism-based; parameters: dose 1 mg/kg
[7] = system: Mus musculus; assay: Effect on N/OFQ-induced antinociceptive activity in Swiss albino mouse at 1 mg/kg, ip administered 30 mins before 1 nmol, it N/OFQ challenge by tail withdrawal latency test; format: functional, organism-based; parameters: dose 1 mg/kg
[8] = biological target: Nociceptin receptor (Rattus norvegicus) (UniProt P35370); settings: Sprague-Dawley, Vas deferens
[9] = biological target: T1, Nociceptin receptor; assay: Antagonist activity at human recombinant NOP expressed in CHO cells by [35S]GTPgammaS binding assay; format: functional, cell-based; settings: read-out: pA2 (converted)
Method in brief: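 Membranes from CHO cells stably expressing human NOP, prepared in 50 mM Tris-HCl, 0.2 mM EGTA pH 7.4; 20 µg protein with MgCl2 1 mM, NaCl 100 mM, bacitracin 0.15 mM, peptidase inhibitors, GDP 100 µM, ~150 pM [35S]GTPγS. Antagonist preincubated 15 min at 30 °C, then N/OFQ concentration-response 1 h at 30 °C; filtration without PEI. pA2 from Schild analysis.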

[10] = biological target: T2, Delta-type opioid receptor (Homo sapiens, UniProt P41143); settings: CHO
[11] = biological target: T3, Mu-type opioid receptor (Homo sapiens, UniProt P35372); settings: CHO
[12] = biological target: T4, Kappa-type opioid receptor (Homo sapiens, UniProt P41145); settings: CHO
[13] = biological target: T3, Mu-type opioid receptor; assay: Displacement of [3H]DPN from human recombinant mu-type opioid receptor expressed in CHO cell membranes; format: cell-based
[14] = biological target: Nociceptin receptor (Cavia porcellus) (UniProt P47748); settings: Albino, Ileum
[15] = biological target: T2, Delta-type opioid receptor; assay: Displacement of [3H]DPN from human recombinant delta-type opioid receptor expressed in CHO cell membranes
Method in brief: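 CHO membranes expressing human DOP (25 µg protein) incubated 1 h at room temperature in 50 mM Tris-HCl pH 7.4, 0.5% BSA, ~0.7 nM [3H]diprenorphine with increasing test concentrations. Filtration through PEI-soaked GF/B filters, scintillation counting. Four separate experiments.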

[16] = biological target: T4, Kappa-type opioid receptor; assay: Displacement of [3H]DPN from human recombinant kappa-type opioid receptor expressed in CHO cell membranes; format: cell-based

T1 sequence (P41146 whole entry): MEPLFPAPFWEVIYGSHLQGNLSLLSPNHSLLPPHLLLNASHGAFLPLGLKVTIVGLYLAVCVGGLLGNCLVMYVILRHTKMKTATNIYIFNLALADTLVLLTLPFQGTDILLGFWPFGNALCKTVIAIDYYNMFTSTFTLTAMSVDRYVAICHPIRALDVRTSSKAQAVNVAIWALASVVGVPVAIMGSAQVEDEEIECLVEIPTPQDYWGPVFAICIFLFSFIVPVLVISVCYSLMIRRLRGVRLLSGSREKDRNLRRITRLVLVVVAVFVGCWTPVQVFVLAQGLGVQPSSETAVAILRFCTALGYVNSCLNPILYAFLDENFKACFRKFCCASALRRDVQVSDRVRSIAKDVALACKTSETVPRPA
Chain of Nociceptin receptor (Mus musculus, UniProt P35377) (P35377 whole entry): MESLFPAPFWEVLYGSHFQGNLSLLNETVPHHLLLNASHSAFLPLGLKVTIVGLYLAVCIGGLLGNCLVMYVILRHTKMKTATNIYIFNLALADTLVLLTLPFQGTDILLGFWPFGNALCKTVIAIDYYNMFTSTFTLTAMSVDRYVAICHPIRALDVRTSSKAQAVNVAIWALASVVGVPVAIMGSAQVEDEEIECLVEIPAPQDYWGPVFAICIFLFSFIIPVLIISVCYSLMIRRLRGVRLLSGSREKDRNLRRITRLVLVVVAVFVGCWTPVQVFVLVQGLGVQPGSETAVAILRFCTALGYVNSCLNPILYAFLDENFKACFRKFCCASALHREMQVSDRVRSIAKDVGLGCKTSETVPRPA
T2 sequence (P41143 whole entry): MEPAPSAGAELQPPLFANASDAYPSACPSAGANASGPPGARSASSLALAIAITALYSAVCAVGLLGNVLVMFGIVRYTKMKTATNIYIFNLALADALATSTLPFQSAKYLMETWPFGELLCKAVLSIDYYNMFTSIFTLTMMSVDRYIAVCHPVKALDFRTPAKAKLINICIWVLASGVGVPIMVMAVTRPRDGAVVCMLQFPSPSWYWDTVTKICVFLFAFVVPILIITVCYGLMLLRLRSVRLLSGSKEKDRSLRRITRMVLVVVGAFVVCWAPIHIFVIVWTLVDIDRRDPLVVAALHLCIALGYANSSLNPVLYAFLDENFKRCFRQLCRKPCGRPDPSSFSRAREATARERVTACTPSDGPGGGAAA
T4 sequence (P41145 whole entry): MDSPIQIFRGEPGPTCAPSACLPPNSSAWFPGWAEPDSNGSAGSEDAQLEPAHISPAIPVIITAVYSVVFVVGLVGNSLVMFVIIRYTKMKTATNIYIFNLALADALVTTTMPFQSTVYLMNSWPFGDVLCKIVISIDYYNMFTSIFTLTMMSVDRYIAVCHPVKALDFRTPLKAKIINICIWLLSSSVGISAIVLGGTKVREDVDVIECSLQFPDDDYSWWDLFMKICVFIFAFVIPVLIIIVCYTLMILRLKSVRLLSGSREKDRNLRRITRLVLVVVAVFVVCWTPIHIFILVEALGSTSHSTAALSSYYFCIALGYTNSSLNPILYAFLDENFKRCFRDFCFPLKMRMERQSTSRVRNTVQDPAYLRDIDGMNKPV
T3 sequence (P35372 whole entry): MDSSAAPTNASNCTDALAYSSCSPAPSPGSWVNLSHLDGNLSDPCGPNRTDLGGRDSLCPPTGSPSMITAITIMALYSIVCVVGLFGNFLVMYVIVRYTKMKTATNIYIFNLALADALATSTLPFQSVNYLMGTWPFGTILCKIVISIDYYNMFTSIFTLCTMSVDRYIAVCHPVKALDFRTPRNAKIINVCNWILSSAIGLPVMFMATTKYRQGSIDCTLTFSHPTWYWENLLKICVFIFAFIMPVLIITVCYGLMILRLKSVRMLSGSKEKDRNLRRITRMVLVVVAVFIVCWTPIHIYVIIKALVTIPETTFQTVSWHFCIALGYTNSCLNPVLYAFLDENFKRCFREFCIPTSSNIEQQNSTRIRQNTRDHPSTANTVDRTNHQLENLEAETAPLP
Chain of Nociceptin receptor (Cavia porcellus) (P47748 whole entry): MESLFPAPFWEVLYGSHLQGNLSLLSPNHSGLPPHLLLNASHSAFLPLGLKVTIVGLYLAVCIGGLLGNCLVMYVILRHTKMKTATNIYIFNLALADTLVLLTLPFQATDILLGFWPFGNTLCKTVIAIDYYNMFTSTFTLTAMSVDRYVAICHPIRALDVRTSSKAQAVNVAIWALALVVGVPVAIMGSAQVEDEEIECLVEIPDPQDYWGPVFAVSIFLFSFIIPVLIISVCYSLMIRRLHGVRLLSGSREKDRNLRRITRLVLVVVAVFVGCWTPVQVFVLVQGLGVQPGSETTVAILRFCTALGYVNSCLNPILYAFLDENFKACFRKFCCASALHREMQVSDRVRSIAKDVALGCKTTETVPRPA
Chain of Nociceptin receptor (Rattus norvegicus) (P35370 whole entry): as the sequence (P35377 whole entry) above, with F9Y, A335S counted along it

For `O=C(NCCCN1CCC(c2c(Cl)cccc2Cl)CC1)[C@@H]1CCCN1Cc1ccccc1`, the Ki [1] was 0.0832 µM.
With `O=C(NCCCN1CCC2(CC1)OCc1ccccc12)[C@H]1CCCN1Cc1ccccc1` the Activity [2] was “Active”, the pKb [3] was 9.03 and the Activity [4] was “Active”. The Kb [5] was 0.00575 µM and the Ki [1] was 0.00024 µM.
In the case of `O=C(OCCCN1CCC2(CC1)OCc1ccccc12)[C@H]1CCCN1Cc1ccccc1`, the Ki [1] is reported as 0.107 µM.
Work on `C(=C[C@H]1CCCN1Cc1ccccc1)CCCN1CCC2(CC1)NCc1ccccc12` yielded a Ki [1] of over 10 µM.
`c1ccc(CN2CCC[C@@H]2CNCCCN2CCC3(CC2)OCc2ccccc23)cc1` showed a Ki [1] of 0.049 µM.
With `O=C(CNCc1ccccc1)NCCCN1CCC2(CC1)OCc1ccccc12` the Ki [1] was 0.0603 µM.
Compound `N[C@H](Cc1ccccc1)C(=O)NCCCN1CCC2(CC1)OCc1ccccc12` has a Ki [1] of 0.0589 µM.
Compound `CN(CCCN1CCC2(CC1)OCc1ccccc12)C(=O)[C@H]1CCCN1Cc1ccccc1` has a Ki [1] of 1.15 µM.
`Cc1cccc2c1CC[C@H](CN1CCC(c3c(Cl)cccc3Cl)CC1)C[C@@H]2O` was tested, and the Activity [6] was “Active” and the Activity [7] was “Active”.
`c1ccc(CN2CCC[C@@H]2COCCCN2CCC3(CC2)OCc2ccccc23)cc1` showed a Ki [1] of 0.158 µM.
Work on `N[C@@H](Cc1ccccc1)C(=O)NCCCN1CCC2(CC1)OCc1ccccc12` yielded a Ki [1] of 0.0589 µM.
For `O=C(NCCCN1CCC(c2c(Cl)cccc2Cl)CC1)[C@H]1CCCN1Cc1ccccc1`, the pKb [8] was 8.06, the Kb [9] was 0.000123 µM and the Activity [2] was “inactive”. For the same compound, the pKb [10] was under 6, the pKb [11] was 6.11 and the pKb [3] was 8.47. The pKb [12] was under 6, the Activity [4] was “inactive” and the Ki [13] was 0.191 µM. The pKb [14] was 8.84, the Ki [15] was over 1 µM and the Ki [16] was 0.316 µM. It also gave a Kb [5] of 0.01 µM and a Ki [1] of 0.000724 µM.
